Active and inactive are the calls of the source.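 The calls were made as follows, unless noted: active = viability at or below 30% in both replicate assays; inconclusive = viability at or below 30% in just one of the two assays; inactive = the rest.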

Assay [1] can be described thus: HUVEC growth inhibition – cell-based, human, primary screen (AID 575).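 Also: 100% = median of untreated cell wells with 0.1% DMSO on each plate.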 Conditions: HUVEC proliferation, CellTiter-Glo luminescence, 72 h; at 10 µM; stronger effect = lower value. In outline: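 Assay system: Primary human umbilical vein endothelial cells | Quantity: 1250 cells per well | Medium: Supplemented EBM, 2% fetal bovine serum | Detection: CellTiter-Glo luminescence measuring cellular ATP | Read-out: % viability vs DMSO wells | Plate: Collagen-coated 384-well format | Times: 72 h exposure, 37 °C, 5% CO2, 30 min RT equilibration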
(Cellular ATP, detected with luciferase, serves as a proxy for viable cell number.)

A short description of assay [2]: H69AR cell proliferation blockers – human, duplicate replicates, primary screen (AID 580;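 active = viability at or under a set limit in both replicates, limit being median viability minus 3 SD, cut at about 48% in these data, passing the limit was not always enough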;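 also: 100% = mean luminescence of untreated wells and 0% = no signal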). Conditions: H69AR lung tumor cells viability, ATP luminescence, 72 h; at 10 µM; stronger effect = lower value.
A short description of assay [3]: MRP1 drug-resistance reversers in H69AR cells – cell-based, doxorubicin co-treatment, pilot screen (AID 601;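 active = viability loss from added drug above about 55%, and viability with drug at most 40%, in both replicates, limit read from the data, passing the limit was not always enough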). To be noted: CellTiter-Glo, 72 h, at 10 µM; for differential viability (reversal): stronger effect = higher value.
Assay [4] can be described thus: yeast transport mutant growth inhibition pilot in 384-well plates, post-Golgi transport modulator project (AID 636; in the data active = inhibition above about 31%). Conditions: absorbance 615 nm, about 18 h, stronger effect = higher value.
Assay [5] is described as follows: growth suppression of yeast trafficking mutant, preliminary HTS, modulators of trafficking downstream of Golgi apparatus project, 1536-format plate, OD 615 nm (AID 637; in the data active = inhibition above about 30%). To be noted: yeast transport mutant growth, absorbance 615 nm, 18 h; stronger effect = higher value.
[6] abbreviates: H69AR cells + 2 uM doxorubicin, measured here: viability with 2 uM doxorubicin, stronger effect = lower value.
[7] abbreviates: H69AR cells, compound alone cytotoxicity.

As to `O=C(NCC(=O)N(CCc1ccccc1)C(C(=O)NC1CCCC1)c1cccnc1)c1ccco1` (stereo not given), the viability was 96.9% (inactive) in assay [1], 99.8% (inactive) in assay [2], 101% in assay [3] (setting [6]) and 99.8% in assay [3] (setting [7]). Moreover, the differential viability (reversal) in assay [3] (H69AR cells + 2 uM doxorubicin) was -1.49% (inactive). In addition, the inhibition in assay [4] is -2.24% (inactive); in assay [5], -6.98% (inactive).
As for `COc1ccc(N2CCN(C(=O)CN3C(=O)C4CC=CCC4C3=O)CC2)cc1` (stereo not given), the viability in assay [1] was 99.7% (inactive); in assay [2] it was 94.6% (inactive); in assay [3] (setting [6]) it was 91.5%; in assay [3] (setting [7]), 94.6%. Further, the differential viability (reversal) in assay [3] (H69AR cells + 2 uM doxorubicin) is 3.03% (inactive). In addition, the inhibition in assay [4] is 2.47% (inactive); in assay [5], 14.8% (inactive).
As to `O=C(Nc1ccc(Cc2ccncc2)cc1)C1CC1`, the viability in assay [1] is 88.2% (inactive); in assay [2], 99.5% (inactive); in assay [3] (setting [6]) it was 82.1%; in assay [3] (setting [7]), 99.5%. In assay [3] (H69AR cells + 2 uM doxorubicin), the differential viability (reversal) was 17.4% (inactive). The inhibition in assay [4] is -2.21% (inactive); in assay [5], 1.75% (inactive).
For `COCC(=O)N(Cc1ccccc1)c1ccccn1`, the viability was 83.3% (inactive) in assay [1], 90.1% (inactive) in assay [2], 91.3% in assay [3] (setting [6]) and 90.1% in assay [3] (setting [7]). In addition, the differential viability (reversal) in assay [3] (H69AR cells + 2 uM doxorubicin) is -1.27% (inactive). Besides, the inhibition in assay [4] was -5.32% (inactive); in assay [5], 9.37% (inactive).
As for `CCCSC1=C(C#N)C(c2ccccc2OCC)CC(=O)N1` (stereo not given), the viability is 79% (inactive) in assay [1], 90.1% (inactive) in assay [2], 93.3% in assay [3] (setting [6]) and 90.1% in assay [3] (setting [7]). For the same molecule, the differential viability (reversal) in assay [3] (H69AR cells + 2 uM doxorubicin) is -3.18% (inactive). For the same molecule, the inhibition in assay [4] is -2.5% (inactive); in assay [5] it was 3.33% (inactive).
On to `CCOc1ccc(C(=O)Nc2cc(C)on2)cc1OCC`, for which the viability in assay [1] is 90.1% (inactive); in assay [2], 89.9% (inactive); in assay [3] (setting [6]) it was 89.6%; in assay [3] (setting [7]), 89.9%. Further, the differential viability (reversal) in assay [3] (H69AR cells + 2 uM doxorubicin) was 0.35% (inactive). Further, the inhibition was -4.87% (inactive) in assay [4] and 3.17% (inactive) in assay [5].
With `COCC(=O)NC(c1ccccc1)c1ccccc1`, the viability was 86.1% (inactive) in assay [1], 89.5% (inactive) in assay [2], 77.3% in assay [3] (setting [6]) and 89.5% in assay [3] (setting [7]). Besides, the differential viability (reversal) in assay [3] (H69AR cells + 2 uM doxorubicin) was 12.2% (inactive). The inhibition in assay [4] was -5.84% (inactive); in assay [5] it was 3.81% (inactive).
In the case of `COc1ccc(C2C(C#N)=C(N)Oc3cc4c(cc32)OCO4)cc1` (stereo not given), the viability in assay [1] is 53.4% (inactive); in assay [2] it was 32.8% (active); in assay [3] (setting [6]), 82.2%; in assay [3] (setting [7]) it was 32.8%. In assay [3] (H69AR cells + 2 uM doxorubicin), the differential viability (reversal) was -49.4% (inactive). Besides, the values for the inhibition in assay [4] and in assay [5] were -5.07% (inactive) and -1.11% (inactive), respectively.
Take `CC(=O)Nc1ccc(S(=O)(=O)N2CCN(Cc3ccncc3)CC2)cc1`: the viability in assay [1] was 90.7% (inactive); in assay [2], 109% (inactive); in assay [3] (setting [6]), 90.5%; in assay [3] (setting [7]), 109%. For the same molecule, in assay [3] (H69AR cells + 2 uM doxorubicin), the differential viability (reversal) was 18.1% (inactive). Further, the inhibition in assay [4] is -5.13% (inactive); in assay [5], 1.59% (inactive).
Consider `COCC(=O)Nc1sc2c(c1C(=O)OC)CCC(C)C2` (stereo not given), for which the viability in assay [1] is 88.4% (inactive); in assay [2], 94.8% (inactive); in assay [3] (setting [6]), 90.3%; in assay [3] (setting [7]), 94.8%. Also, the differential viability (reversal) in assay [3] (H69AR cells + 2 uM doxorubicin) was 4.53% (inactive). Also, the inhibition in assay [4] is -2.76% (inactive); in assay [5], 5.08% (inactive).
On to `COc1ccc(C2C3=C(OC(C)=O)c4ccccc4C3=Nc3c2c(=O)n(C)c(=O)n3C)cc1` (stereo not given), for which the viability in assay [1] was 65.4% (inactive); in assay [2] it was 74.1% (inactive); in assay [3] (setting [6]), 73.7%; in assay [3] (setting [7]) it was 74.1%. In addition, the differential viability (reversal) in assay [3] (H69AR cells + 2 uM doxorubicin) was 0.425% (inactive). Also, the inhibition in assay [4] is -4% (inactive); in assay [5], 0.79% (inactive).
With `Cc1nc(C)c(C(=O)OCC(=O)N2CCN(c3ccccc3)CC2)s1`, the viability is 108% (inactive) in assay [1], 95.8% (inactive) in assay [2], 88.1% in assay [3] (setting [6]) and 95.8% in assay [3] (setting [7]). For the same molecule, the differential viability (reversal) in assay [3] (H69AR cells + 2 uM doxorubicin) is 7.64% (inactive). Besides, the inhibition in assay [4] is -4.55% (inactive); in assay [5], 4.29% (inactive).
With `CN(c1ccccc1C(=O)N1CCN(c2cccc(Cl)c2)CC1)S(C)(=O)=O`, the viability is 108% (inactive) in assay [1], 93.8% (inactive) in assay [2], 94.5% in assay [3] (setting [6]) and 93.8% in assay [3] (setting [7]). In addition, the differential viability (reversal) in assay [3] (H69AR cells + 2 uM doxorubicin) was -0.775% (inactive). Further, the inhibition was -6.53% (inactive) in assay [4] and 1.43% (inactive) in assay [5].
As to `Cc1cc(C)c(S(=O)(=O)N(C)CC(N)=O)c(C)c1`, the viability was 95% (inactive) in assay [1], 91.7% (inactive) in assay [2], 104% in assay [3] (setting [6]) and 91.7% in assay [3] (setting [7]). Moreover, in assay [3] (H69AR cells + 2 uM doxorubicin), the differential viability (reversal) was -12.6% (inactive). For the same molecule, the figures for the inhibition in assay [4] and in assay [5] were 2.37% (inactive) and -4.13% (inactive), respectively.
With `CC(=O)Nc1ccc(S(=O)(=O)N(CC(=O)O)Cc2ccccc2)cc1`, the viability in assay [1] is 93.7% (inactive); in assay [2], 97.7% (inactive); in assay [3] (setting [6]) it was 104%; in assay [3] (setting [7]), 97.7%. Moreover, the differential viability (reversal) in assay [3] (H69AR cells + 2 uM doxorubicin) was -6.14% (inactive). Besides, the inhibition is -2.47% (inactive) in assay [4] and 7.14% (inactive) in assay [5].
`Cc1ccc(-c2nc(-c3cccnc3)no2)c(C)c1`: the viability in assay [1] is 78.9% (inactive); in assay [2], 90.1% (inactive); in assay [3] (setting [6]), 90.7%; in assay [3] (setting [7]), 90.1%. In assay [3] (H69AR cells + 2 uM doxorubicin), the differential viability (reversal) was -0.56% (inactive). The inhibition in assay [4] was -6.49% (inactive); in assay [5], -9.52% (inactive).
With `Nc1nc(-c2ccccc2)cc(C(F)(F)F)n1`, the viability is 95.4% (inactive) in assay [1], 103% (inactive) in assay [2], 94.1% in assay [3] (setting [6]) and 103% in assay [3] (setting [7]). Also, the differential viability (reversal) in assay [3] (H69AR cells + 2 uM doxorubicin) is 8.53% (inactive). Also, the figures for the inhibition in assay [4] and in assay [5] were -3.51% (inactive) and 1.27% (inactive), respectively.
For `Cc1ccc(S(=O)(=O)NC(C(=O)OCC(=O)NC2CCS(=O)(=O)C2)C(C)C)cc1` (stereo not given), the viability is 98.1% (inactive) in assay [1], 92.9% (inactive) in assay [2], 92.8% in assay [3] (setting [6]) and 92.9% in assay [3] (setting [7]). Besides, the differential viability (reversal) in assay [3] (H69AR cells + 2 uM doxorubicin) is 0.03% (inactive). Also, the inhibition was -1.69% (inactive) in assay [4] and 0.63% (inactive) in assay [5].
Turning to `O=C(NCc1ccc(F)cc1)c1cc(-c2ccco2)on1`, the viability in assay [1] was 93.4% (inactive); in assay [2], 92.5% (inactive); in assay [3] (setting [6]) it was 101%; in assay [3] (setting [7]), 92.5%. In addition, the differential viability (reversal) in assay [3] (H69AR cells + 2 uM doxorubicin) was -8.09% (inactive). The results for the inhibition in assay [4] and in assay [5] were -2.89% (inactive) and -5.56% (inactive), respectively.
Regarding `O=C(NC1(C(F)(F)F)NC(=O)N(Cc2ccco2)C1=O)c1cccnc1` (stereo not given), the viability in assay [1] was 109% (inactive); in assay [2], 97.2% (inactive); in assay [3] (setting [6]), 94.8%; in assay [3] (setting [7]), 97.2%. In addition, the differential viability (reversal) in assay [3] (H69AR cells + 2 uM doxorubicin) is 2.34% (inactive). The figures for the inhibition in assay [4] and in assay [5] were -7.89% (inactive) and 1.11% (inactive), respectively.

Broadly, the viability is a read-out of living cells in per cent, often relative to untreated cells. What is called inhibition is the change of the read-out against control, counted positive when it falls.

For the origin of these results see PubChem BioAssay.
